This note sets out measurements from ChEMBL document CHEMBL1287707, “Virtual screening against nuclear factor κB (NF-κB) of a focus library: Identification of bioactive furocoumarin derivatives inhibiting NF-κB dependent biological functions involved in cystic fibrosis” (Bioorg Med Chem, 2010).

Calls of active or inactive are those of the source. The calls are words filed in the database; no cut-off is given here.

What is called IC50 is the point on the concentration scale where inhibition reaches its midpoint. Lower therefore signals greater potency in that assay.

In one test the target is T1, Nuclear factor NF-kappa-B p105 subunit (Homo sapiens, UniProt P19838).
T1 sequence (P19838 whole entry): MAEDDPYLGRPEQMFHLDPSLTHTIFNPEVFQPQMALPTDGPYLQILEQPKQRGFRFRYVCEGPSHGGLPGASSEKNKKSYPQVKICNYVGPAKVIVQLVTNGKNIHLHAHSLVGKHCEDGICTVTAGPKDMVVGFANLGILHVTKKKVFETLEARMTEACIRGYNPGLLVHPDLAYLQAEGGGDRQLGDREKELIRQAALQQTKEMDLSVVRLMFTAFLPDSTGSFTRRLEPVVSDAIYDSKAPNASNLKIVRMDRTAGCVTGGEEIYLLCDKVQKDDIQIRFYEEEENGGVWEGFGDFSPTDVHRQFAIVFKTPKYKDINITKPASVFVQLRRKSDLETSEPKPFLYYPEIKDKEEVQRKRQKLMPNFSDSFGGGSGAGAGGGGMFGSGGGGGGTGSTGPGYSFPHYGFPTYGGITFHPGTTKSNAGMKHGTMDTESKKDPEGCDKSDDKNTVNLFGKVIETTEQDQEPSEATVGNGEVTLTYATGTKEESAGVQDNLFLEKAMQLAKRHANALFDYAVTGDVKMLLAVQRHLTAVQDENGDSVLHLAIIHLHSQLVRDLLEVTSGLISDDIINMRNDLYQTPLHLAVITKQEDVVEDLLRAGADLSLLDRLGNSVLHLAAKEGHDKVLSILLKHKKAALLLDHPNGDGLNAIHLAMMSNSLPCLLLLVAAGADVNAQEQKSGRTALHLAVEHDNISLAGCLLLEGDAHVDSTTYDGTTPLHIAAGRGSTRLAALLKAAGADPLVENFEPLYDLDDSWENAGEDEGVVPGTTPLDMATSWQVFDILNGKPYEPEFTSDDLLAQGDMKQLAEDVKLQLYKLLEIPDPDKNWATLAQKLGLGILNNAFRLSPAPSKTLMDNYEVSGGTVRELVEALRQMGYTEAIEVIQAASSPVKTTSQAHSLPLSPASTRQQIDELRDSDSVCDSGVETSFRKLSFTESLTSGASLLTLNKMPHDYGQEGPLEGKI
Briefly: Inhibition of NF-KB p50 subunit/DNA interaction after 20 mins by EMSA. In outline: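 Recombinant human NF-κB p50 (10 ng) was preincubated 20 min at room temperature with varied compound concentrations in buffer TF with 5% glycerol and 1 mM DTT. 0.25 ng 32P-labelled double-stranded NF-κB site oligo was added for a further 20 min. Complexes were resolved on 6% PAGE in 0.25X TBE and detected by autoradiography. IC50 is the concentration giving 50% inhibition of binding.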
On the technique in general: Mobility shift assays separate free from complexed probe on a gel.
In turn, `O=c1cc(-c2ccccc2)c2cc3c(-c4ccc5c(c4)OCO5)coc3cc2o1` registered an IC50 of 20 µM.
Same read-out and setting: the same measure for `COCCNc1oc2c(c1-c1cc(OC)c(OC)c(OC)c1)c(=O)oc1c(C)cccc12`: 40 µM; for `O=C(O)c1ccc(COc2cc(O)cc3oc(=O)c4c(c23)CCC4)cc1`: 5000 µM.
Still for that read-out and setting: in the case of `COc1ccc(C(=O)c2oc3ccc4c(C)cc(=O)oc4c3c2-c2ccccc2)cc1` it was 60 µM.
Same read-out and setting: the same measure for `O=c1ccc2ccc3occc3c2o1` [ANGELICIN]: 2500 µM.
The compound `O=c1c(Br)cc2c(-c3ccccc3S(=O)(=O)O)c3cc(Br)c(O)c(O)c3oc-2c1O` [BROMOPYROGALLOL RED] displayed an IC50 of 30 µM.
The same measure, in the same setting: the same measure for `Cc1cc(=O)oc2cc(O)ccc12` [HYMECROMONE]: 200 µM; for `O=C(O)/C=C/c1ccccc1O` [O-COUMARIC ACID]: 50 µM; for `O=c1ccc2cc3ccoc3cc2o1` [PSORALEN]: 3000 µM.
Still for that read-out and setting: the same measure for `O=c1ccc2c(-c3ccccc3S(=O)(=O)O)c3ccc(O)c(O)c3oc-2c1O` [PYROGALLOL RED]: 10 µM.

A further test has as its system IB3-1. Briefly: Antiinflammatory activity in Pseudomonas aeruginosa PAO1 infected human IB3-1 cells assessed as inhibition of IL8 gene expression at 10 uM after 4 hrs by RT-PCR analysis. It counts as functional, cell-based. In outline: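 IB3-1 CF bronchial cells (ΔF508/W1282X) were grown in LHC-8 with 5% FBS, seeded at 200,000 cells/cm2, and serum-starved 18 h. Cells were then preincubated overnight with compound at 10 µM and infected with PAO1 at 30–100 CFU/cell for 4 h at 37 °C. Total RNA was reverse-transcribed and IL-8 mRNA quantified by RT-qPCR.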
Consider `COCCNc1oc2c(c1-c1cc(OC)c(OC)c(OC)c1)c(=O)oc1c(C)cccc12`, for which the result was Active.
As for `COc1ccc(C(=O)c2oc3ccc4c(C)cc(=O)oc4c3c2-c2ccccc2)cc1`, the outcome was Active.
